# Measurements as given in ChEMBL document CHEMBL1208776, “Design, synthesis and evaluation of a novel double pro-drug: INX-08189. A new clinical candidate for hepatitis C virus” (Bioorg Med Chem Lett, 2010).
# How the values were obtained:
# [1] = Cytotoxicity against human HuH7 cells; type: cell-based, Huh-7
# Caco-2 = experiment: (§1) Permeability across human Caco-2 cells from apical to basolateral side in human Caco2 cell membrane; type: ADME, cell-based
# Procedure, shortened: (§2)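 Caco-2 monolayers were grown for 27 days (resistance 600 ohms/cm²). Apical-to-basal transport was measured as % transported in 80 min, with permeability expressed in cm/s.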
# Hepatitis C virus = experiment: Antiviral activity against HCV genotype 1b in Huh7 cells assessed as inhibition of viral replication by cell-based replicon assay; type: functional, organism-based, Hepacivirus hominis; details: Huh-7
# [2] = as §1; type: ADME, cell-based; details: read-out: permeability; procedure, shortened: as §2
# Carboxypeptidase A = experiment: Half life in carboxypeptidase A assay
# Hepatocyte = experiment: Cmax in primary human hepatocytes after 2uM treatment; type: ADME, cell-based
# Procedure, shortened: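 Primary human hepatocytes were incubated with 2 µM compound. Intracellular 2′-C-methyl guanosine triphosphate was measured over 48 h and expressed as pmol/10⁶ cells. Cmax and decay half-life were estimated from the time course.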
# [3] = human, HuH7 cells, read-out: CC50
Structure (SMILES),"CC50 [1, 3] [nM]",permeability (Caco-2) [%],EC50 (Hepatitis C virus) [nM],EC90 (Hepatitis C virus) [nM],"CC50 ([1]; Homo sapiens, Huh-7) [nM]",Papp A→B [2] [×10⁻⁶ cm/s],half-life (Carboxypeptidase A) [min],Cmax_triphosphate (Hepatocyte) [pmol/10^6cells]
C[C@H](NP(=O)(OC[C@H]1O[C@@H](n2cnc3c(=O)[nH]c(N)nc32)[C@](C)(O)[C@@H]1O)Oc1cccc2ccccc12)C(=O)OCC(C)(C)C (stereo partly drawn),> 100000,< 0.5,72,270,–,–,–,–
COc1nc(N)nc2c1ncn2[C@@H]1O[C@H](COP(=O)(N[C@@H](C)C(=O)OCc2ccccc2)Oc2cccc3ccccc23)[C@@H](O)[C@@]1(C)O (stereo partly drawn),–,–,30,100,12000,4.02,–,–
CCCOC(=O)[C@H](C)NP(=O)(OC[C@H]1O[C@@H](n2cnc3c(OC)nc(N)nc32)[C@](C)(O)[C@@H]1O)Oc1cccc2ccccc12 (stereo partly drawn),–,–,30,100,13000,–,–,–
COc1nc(N)nc2c1ncn2[C@@H]1O[C@H](COP(=O)(N[C@@H](C)C(=O)OC(C)C)Oc2cccc3ccccc23)[C@@H](O)[C@@]1(C)O (stereo partly drawn),–,–,540,1700,> 100000,–,–,–
COc1nc(N)nc2c1ncn2[C@@H]1O[C@H](COP(=O)(N[C@@H](C)C(=O)OC2CCCCC2)Oc2cccc3ccccc23)[C@@H](O)[C@@]1(C)O (stereo partly drawn),–,–,30,90,6000,–,–,–
COc1nc(N)nc2c1ncn2[C@@H]1O[C@H](COP(=O)(N[C@@H](C)C(=O)OC2CCCC2)Oc2cccc3ccccc23)[C@@H](O)[C@@]1(C)O (stereo partly drawn),–,–,30,80,9000,–,–,–
COc1nc(N)nc2c1ncn2[C@@H]1O[C@H](COP(=O)(N[C@@H](C)C(=O)OCCC(C)(C)C)Oc2cccc3ccccc23)[C@@H](O)[C@@]1(C)O (stereo partly drawn),–,–,20,80,14000,–,–,–
COc1nc(N)nc2c1ncn2[C@@H]1O[C@H](COP(=O)(N[C@H](C)C(=O)OCC(C)(C)C)Oc2cccc3ccccc23)[C@@H](O)[C@@]1(C)O (stereo partly drawn),–,–,240,580,51000,–,–,–
COc1nc(N)nc2c1ncn2[C@@H]1O[C@H](COP(=O)(N[C@@H](CCSC)C(=O)OCC(C)(C)C)Oc2cccc3ccccc23)[C@@H](O)[C@@]1(C)O (stereo partly drawn),–,–,60,190,28000,–,–,–
COc1nc(N)nc2c1ncn2[C@@H]1O[C@H](COP(=O)(N[C@@H](CC(C)C)C(=O)OCC(C)(C)C)Oc2cccc3ccccc23)[C@@H](O)[C@@]1(C)O (stereo partly drawn),–,–,70,230,14000,–,–,–
CC[C@H](C)[C@H](NP(=O)(OC[C@H]1O[C@@H](n2cnc3c(OC)nc(N)nc32)[C@](C)(O)[C@@H]1O)Oc1cccc2ccccc12)C(=O)OCC(C)(C)C (stereo partly drawn),–,–,860,2530,18000,–,–,–
COc1nc(N)nc2c1ncn2[C@@H]1O[C@H](COP(=O)(N[C@H](C(=O)OCC(C)(C)C)C(C)C)Oc2cccc3ccccc23)[C@@H](O)[C@@]1(C)O (stereo partly drawn),–,–,190,640,33000,–,–,–
COc1nc(N)nc2c1ncn2[C@@H]1O[C@H](CO[P@@](=O)(N[C@@H](C)C(=O)OCC(C)(C)C)Oc2cccc3ccccc23)[C@@H](O)[C@@]1(C)O,–,–,–,–,–,–,20,–
COc1nc(N)nc2c1ncn2[C@@H]1O[C@H](CO[P@](=O)(N[C@@H](C)C(=O)OCC(C)(C)C)Oc2cccc3ccccc23)[C@@H](O)[C@@]1(C)O,–,–,–,–,–,–,17,–
COc1nc(N)nc2c1ncn2[C@@H]1O[C@H](CO)[C@@H](O)[C@@]1(C)O [BETA-2'-C-METHYL-6-O-METHYL GUANOSINE],–,–,5200,21000,> 100000,–,–,–
COc1nc(N)nc2c1ncn2[C@@H]1O[C@H](COP(=O)(N[C@@H](C)C(=O)OCC(C)(C)C)Oc2cccc3ccccc23)[C@@H](O)[C@@]1(C)O (stereo partly drawn) [BMS-986094],7000,2.7,10,40,–,–,–,80
